Consider one compound from ChEMBL document CHEMBL4609986 (Bioorg Med Chem, 2020).

The term EC50 denotes the concentration giving half of the maximal effect. A word on the inhibition: it is the drop in the measured response relative to a control, in per cent.

In data set [1] the target is T1, Dual specificity tyrosine-phosphorylation-regulated kinase 1A (Homo sapiens, UniProt Q13627). The data set is described as follows: Inhibition of DYRK1A in human pancreatic islets assessed as induction of pancreatic beta-cells replication measured after 48 hrs by Hoechst 33342 staining based analysis. The procedure, abridged:
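Human islets (85-95% purity) rested 12 h in low-glucose DMEM with 10% FBS and 20 nM exendin-4. Dispersed to single cells and plated on 804G-conditioned-matrix 384-well plates for 48 h. Treated 48 h, then fixed with 4% PFA. Stained with anti-insulin, anti-Ki-67 and 4 μM Hoechst 33342; Ki67+Insulin+/Insulin+ scored by high-content imaging against per-plate cutoffs.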

Data set [2] addresses T1, Dual specificity tyrosine-phosphorylation-regulated kinase 1A. The data set is described as follows: Inhibition of human DYRK1A transfected in HEK293T cells co-transfected with Renilla plasmid, pGL3-NFAT and NFATc1 assessed as derepression of NFAT-dependent luciferase activity measured after 48 hrs by luciferase assay. The format is cell-based, HEK-293T. The procedure, abridged: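 HEK293T cells transfected with PEI using DYRK1A, Renilla plasmid, IL-2-based pGL3-NFAT firefly reporter and NFATc1. Next day the same transfected population was split into 96-well plates; 6 h later cells were treated for 48 h (11-point dose curve, n = 4), then lysed. EC50 from firefly/Renilla ratio, 4-parameter agonist fit. CC50 from loss of constitutive Renilla signal, 4-parameter inhibitor fit.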

Data set [3] has as its target Tyrosine-protein kinase ABL1 (Homo sapiens, UniProt P00519). Kind of data set: Inhibition of wild-type human non-phosphorylated ABL1 (S229 to K512 residues) expressed in mammalian expression system assessed as residual activity at 500 nM by Kinomescan method relative to control. In a few lines: (§1)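 Kinase panel of 468 kinases, scored as residual activity at 100 nM or 500 nM test compound.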

In data set [4] the target is T1, Dual specificity tyrosine-phosphorylation-regulated kinase 1A. Kind of data set: Inhibition of wild-type human partial length DYRK1A (H129 to S509 residues) expressed in mammalian expression system assessed as residual activity at 500 nM by Kinomescan method relative to control. The procedure, abridged:
as §1

A further data set concerns the target AURKB (Aurora kinase B) (Homo sapiens, UniProt Q96GD4). Kind of data set: Inhibition of AURKB in human HEK293T cells assessed as reduction in cell viability at 30 nM measured after 48 hrs in presence of 3 uM MK-5108 relative to control. The format is cell-based, HEK-293T. The procedure, abridged:
(§2)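 HEK293T cells treated 48 h with the compound alone or combined with a second kinase inhibitor at the stated level, then fixed, stained and counted. Cell number expressed as a percentage of untreated wells; n = 4-16.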

The target in the next data set is Aurora kinase B (Homo sapiens, UniProt Q96GD4). The data set is described as follows: Inhibition of AURKB in human HEK293T cells assessed as reduction in cell viability at 270 nM measured after 48 hrs in presence of 10 uM TAK-733. The format is cell-based. Particulars: hek-293t, 0.27 µM. In a few lines:
as §2

A short description of data set [5]: Selectivity index, ratio of CC50 for mouse R7T1 cells assessed as reduction in cell viability measured after 48 hrs by Hoechst 33342 staining based analysis to MEC for inhibition of DYRK1A in human pancreatic islets assessed as induction of pancreatic beta-cells replication measured after 48 hrs by Hoechst 33342 staining based analysis.

AURKB (Aurora kinase B), sequence (Q96GD4 whole entry): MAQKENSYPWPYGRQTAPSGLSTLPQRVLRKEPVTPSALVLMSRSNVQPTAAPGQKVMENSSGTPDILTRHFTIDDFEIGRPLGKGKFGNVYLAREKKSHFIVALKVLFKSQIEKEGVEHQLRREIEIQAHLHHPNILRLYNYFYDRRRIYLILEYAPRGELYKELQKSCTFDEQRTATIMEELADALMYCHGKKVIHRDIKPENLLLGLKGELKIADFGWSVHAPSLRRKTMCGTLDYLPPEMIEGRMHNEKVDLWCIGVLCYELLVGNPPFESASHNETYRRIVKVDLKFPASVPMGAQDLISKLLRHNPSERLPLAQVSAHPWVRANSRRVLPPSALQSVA
Aurora kinase B, sequence (Q96GD4 whole entry): as above
Tyrosine-protein kinase ABL1, sequence (P00519 whole entry, the tested form may be a part): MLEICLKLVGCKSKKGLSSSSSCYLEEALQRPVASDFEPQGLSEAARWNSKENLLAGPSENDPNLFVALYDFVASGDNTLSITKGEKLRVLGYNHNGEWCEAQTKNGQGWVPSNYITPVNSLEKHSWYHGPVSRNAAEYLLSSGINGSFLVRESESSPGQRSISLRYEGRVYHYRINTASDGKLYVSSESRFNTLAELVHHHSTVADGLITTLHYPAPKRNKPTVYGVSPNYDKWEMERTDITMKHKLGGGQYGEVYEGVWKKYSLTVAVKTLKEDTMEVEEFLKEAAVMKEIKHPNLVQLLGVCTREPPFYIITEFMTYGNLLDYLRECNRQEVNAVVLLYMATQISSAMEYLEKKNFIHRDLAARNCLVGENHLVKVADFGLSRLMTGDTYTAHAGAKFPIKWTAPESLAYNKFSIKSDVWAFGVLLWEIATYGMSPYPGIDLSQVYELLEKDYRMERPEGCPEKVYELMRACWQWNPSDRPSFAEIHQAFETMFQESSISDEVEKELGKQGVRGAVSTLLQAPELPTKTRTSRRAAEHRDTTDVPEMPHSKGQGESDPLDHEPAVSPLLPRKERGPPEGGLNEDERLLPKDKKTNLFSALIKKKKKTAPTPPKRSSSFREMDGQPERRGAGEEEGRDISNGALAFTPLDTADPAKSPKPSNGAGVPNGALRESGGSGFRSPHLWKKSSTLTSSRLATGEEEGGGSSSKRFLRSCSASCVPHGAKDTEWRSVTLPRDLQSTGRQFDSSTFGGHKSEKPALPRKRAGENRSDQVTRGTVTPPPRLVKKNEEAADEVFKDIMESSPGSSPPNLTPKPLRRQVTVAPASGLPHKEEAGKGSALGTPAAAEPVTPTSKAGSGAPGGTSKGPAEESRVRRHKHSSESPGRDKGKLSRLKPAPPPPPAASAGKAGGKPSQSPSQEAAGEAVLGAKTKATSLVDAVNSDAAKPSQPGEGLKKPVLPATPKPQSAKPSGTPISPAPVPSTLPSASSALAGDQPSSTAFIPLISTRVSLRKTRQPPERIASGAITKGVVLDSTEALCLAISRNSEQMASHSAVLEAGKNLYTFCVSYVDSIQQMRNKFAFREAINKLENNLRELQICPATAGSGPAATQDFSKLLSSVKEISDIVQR

For `CCOC(=O)c1cnc2ccc(-c3ccncc3)nc2c1N[C@H]1CC[C@H](CN(C)C)CC1`, in data set [1], the MEC amounted to 27 nM. In data set [2], the EC50 stood at 223 nM. Also, the Activity was found to be 43% in data set [3] and 0% in data set [4]. Besides, the inhibition at 48 h, 0.03 µM at AURKB (Aurora kinase B) is 31%. At Aurora kinase B, the “inhibition (INH)” value was “Not Active”. For the same compound, the “Selectivity Index” value in data set [5] is reported as 143.
